One block for each compound: values may come before it.
Columns and labels:
[1] = Drug level in anesthetized Sprague-Dawley rat plasma at 5 mg/kg, iv after 3 mins; format: ADME, organism-based; parameters: dose 5 mg/kg, route intravenous
Summary of the method: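 Male SD rats under inactin (100 mg/kg). Femoral artery catheter for pressure, femoral vein for dosing, left ventricular catheter via the carotid for LVP; LV dp/dt_max derived from LVP. Vehicle (60% propylene glycol/water, 1 mL/kg) given first, compound 45 min later. Values are % change from baseline at 3 min after 5 mg/kg iv, with blood drawn at 3 min; n = 2–3.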

[2] = Drug level in mdr1a expressing wild type CF1 mouse plasma at 10 mg/kg, po after 2 hrs; format: ADME, organism-based; parameters: dose 10 mg/kg, route oral
Summary of the method: (§1)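 CF-1 mice, mdr1a (−/−) and (+/+), dosed orally at 10 mg/kg; brain and plasma concentrations taken 2 h after dosing; mean of n = 3.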

[3] = Drug level in mdr1a deficient CF1 mouse plasma at 10 mg/kg, po after 2 hrs; format: ADME, organism-based; parameters: dose 10 mg/kg, route oral; summary of the method: as §1
[4] = Drug level in anesthetized Beagle dog plasma at 5 mg/kg, iv infused over 10 mins measured immediately after end of dosing; format: ADME, organism-based, Canis lupus familiaris; parameters: dose 5 mg/kg, route intravenous
Summary of the method: (§2)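 Dogs were anesthetized and, after surgery, stabilized at least 1 h before baseline readings. Doses of 1, 2 and 5 mg/kg were infused iv over 10 min each (cumulative 1, 3, 8 mg/kg). QTc, MAP, LVSP, CO, HR and LV dp/dt_max were read at 0, 10 and 20 min as maximum % change from baseline. Plasma was sampled at the end of each dosing period; n = 3.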

[5] = Drug level in anesthetized Beagle dog plasma at 2 mg/kg, iv infused over 10 mins measured immediately after end of dosing; format: ADME, organism-based, Canis lupus familiaris; parameters: dose 2 mg/kg, route intravenous; summary of the method: as §2
[6] = Drug level in anesthetized Beagle dog plasma at 1 mg/kg, iv infused over 10 mins measured immediately after end of dosing; format: ADME, organism-based, Canis lupus familiaris; parameters: dose 1 mg/kg, route intravenous; summary of the method: as §2
[7] = Drug level in Sprague-Dawley rat plasma at 10 mg/kg, po after 2 hrs; format: ADME, organism-based; parameters: dose 10 mg/kg, route oral
Summary of the method: (§3)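 SD rats dosed orally at 10 mg/kg; brain (nmol/g) and plasma levels measured 2 h later.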

Brain [8] = experiment: Drug level in Sprague-Dawley rat brain at 10 mg/kg, po after 2 hrs; format: ADME, organism-based; parameters: dose 10 mg/kg, route oral; conditions: in vivo; summary of the method: as §3
[9] = Ratio of drug level in brain to plasma of Sprague-Dawley rat at 10 mg/kg, po after 2 hrs; format: ADME, organism-based; parameters: dose 10 mg/kg, route oral; conditions: read-out: BPR
Summary of the method: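 Sprague-Dawley rats were dosed orally at 10 mg/kg. Brain (nmol/g) and plasma concentrations were measured 2 h later, and the brain-to-plasma ratio was taken from these.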

[10] = Cmax in rhesus monkey at 1 mg/kg, po and 0.3 mg/kg, iv; format: ADME, organism-based, Macaca mulatta; conditions: in vivo
Summary of the method: (§4)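 PK in rats (oral 3 mg/kg, iv 1 mg/kg) and rhesus monkeys (oral 1 mg/kg, iv 0.3 mg/kg); values are means of n = 3.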

[11] = Bioavailability in rhesus monkey at 1 mg/kg, po and 0.3 mg/kg, iv; format: ADME, organism-based, Macaca mulatta; conditions: in vivo
[12] = Volume of distribution at steady state in rhesus monkey at 1 mg/kg, po and 0.3 mg/kg, iv; format: ADME, organism-based, Macaca mulatta; conditions: in vivo, read-out: Vdss
Summary of the method: (§5)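 Pharmacokinetic parameters are the mean of n = 3 animals. Rats were dosed 1 mg/kg iv and 3 mg/kg po; rhesus monkeys 0.3 mg/kg iv and 1 mg/kg po.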

[13] = AUC (0 to infinity) in rhesus monkey at 1 mg/kg, po; format: ADME, organism-based, Macaca mulatta; parameters: time infinity, dose 1 mg/kg, route oral; conditions: plasma; summary of the method: as §4
[14] = Bioavailability in Sprague-Dawley rat at 3 mg/kg, po and 1 mg/kg, iv; format: ADME, organism-based; conditions: in vivo; summary of the method: as §4
[15] = AUC (0 to infinity) in Sprague-Dawley rat at 3 mg/kg, po; format: ADME, organism-based; parameters: time infinity, dose 3 mg/kg, route oral; conditions: plasma; summary of the method: as §4
[16] = Cmax in Sprague-Dawley rat at 3 mg/kg, po and 1 mg/kg, iv; format: ADME, organism-based; conditions: in vivo; summary of the method: as §4
[17] = Volume of distribution at steady state in Sprague-Dawley rat at 3 mg/kg, po and 1 mg/kg, iv; format: ADME, organism-based; conditions: in vivo, read-out: Vdss; summary of the method: as §5
Brain [18] = experiment: Drug level in mdr1a expressing wild type CF1 mouse brain at 10 mg/kg, po after 2 hrs; format: ADME, organism-based; parameters: dose 10 mg/kg, route oral; conditions: in vivo; summary of the method: as §1
Brain [19] = experiment: Drug level in mdr1a deficient CF1 mouse brain at 10 mg/kg, po after 2 hrs; format: ADME, organism-based; parameters: dose 10 mg/kg, route oral; conditions: in vivo; summary of the method: as §1
[20] = Ratio of drug level in brain to plasma in mdr1a expressing wild type CF1 mouse at 10 mg/kg, po after 2 hrs; format: ADME, organism-based; parameters: dose 10 mg/kg, route oral; conditions: read-out: BPR
Summary of the method: (§6)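 P-gp-deficient mdr1a (−/−) and wild-type mdr1a (+/+) CF-1 mice were dosed orally at 10 mg/kg. Brain (nmol/g) and plasma levels were taken 2 h post-dose, n = 3. The ratio was calculated from the mean values.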

[21] = Ratio of drug level in brain to plasma in mdr1a deficient CF1 mouse at 10 mg/kg, po after 2 hrs; format: ADME, organism-based; parameters: dose 10 mg/kg, route oral; conditions: read-out: BPR; summary of the method: as §6

Compound: C[C@@H]1NC(c2cccc(O)n2)=NC1(c1ccc(F)cc1)c1ccc(F)cc1
- concentration at 0.05 h [1]: 2.6 µM

Compound: C[C@@H]1NC(c2cc(C#N)ccn2)=N[C@@]1(c1ccc(F)cc1)c1ccc(F)nc1
- concentration at 0.05 h [1]: 6.3 µM

Compound: C[C@@H]1NC(c2cnccn2)=N[C@@]1(c1ccc(F)cc1)c1ccc(F)nc1
- concentration at 0.05 h [1]: 5.1 µM

Continued, values first:

- concentration at 0.05 h [1]: 4.9 µM
Compound: C[C@@H]1NC(c2cccc(S(N)(=O)=O)c2)=N[C@@]1(c1ccc(F)cc1)c1ccc(F)nc1

- concentration at 2 h [2]: 8.36 µM
- concentration at 2 h [3]: 7.01 µM
- concentration at 10 min [4]: 26.9 µM
- concentration at 10 min [5]: 14.3 µM
- concentration at 10 min [6]: 7.7 µM
- concentration at 2 h [7]: 2.2 µM
- Drug uptake (Brain [8]): 0.91 nmol/g
- Kp at 2 h [9]: 0.42
- Cmax [10]: 0.64 µM
- bioavailability [11]: 92%
- Vd [12]: 3.8 L/kg
- AUC(0-inf) [13]: 11 µM·h
- bioavailability [14]: 92%
- AUC(0-inf) [15]: 4.8 µM·h
- Cmax [16]: 1.1 µM
- Vd [17]: 2.6 L/kg
- Drug uptake (Brain [18]): 4 nmol/g
- Drug uptake (Brain [19]): 14.8 nmol/g
- Kp at 2 h [20]: 0.48
- Kp at 2 h [21]: 2.05
Compound: C[C@@H]1NC(c2ccc(=O)n(C(F)F)c2)=N[C@@]1(c1ccc(F)cc1)c1ccc(F)nc1

- concentration at 0.05 h [1]: 5.3 µM
Compound: C[C@@H]1NC(c2cccc(=O)[nH]2)=N[C@@]1(c1ccc(F)cc1)c1ccc(F)nc1

- concentration at 0.05 h [1]: 4.3 µM
Compound: C[C@@H]1NC(c2ccnc(C#N)c2)=N[C@@]1(c1ccc(F)cc1)c1ccc(F)nc1
